SR-BI DiI inh: inhibitors of mouse SR-BI mediated HDL lipid uptake; Q61009; ldlA[mSR-BI] CHO cells, DiI-HDL uptake fluorescence, 3 h; inhibition, % at 12.5 µM; 320,000 compounds, 0.96% hits;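 active means mean replicate inhibition of at least 70% and a set share of replicates each scoring 70 or more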
Target sequence (Q61009 whole entry, looked up): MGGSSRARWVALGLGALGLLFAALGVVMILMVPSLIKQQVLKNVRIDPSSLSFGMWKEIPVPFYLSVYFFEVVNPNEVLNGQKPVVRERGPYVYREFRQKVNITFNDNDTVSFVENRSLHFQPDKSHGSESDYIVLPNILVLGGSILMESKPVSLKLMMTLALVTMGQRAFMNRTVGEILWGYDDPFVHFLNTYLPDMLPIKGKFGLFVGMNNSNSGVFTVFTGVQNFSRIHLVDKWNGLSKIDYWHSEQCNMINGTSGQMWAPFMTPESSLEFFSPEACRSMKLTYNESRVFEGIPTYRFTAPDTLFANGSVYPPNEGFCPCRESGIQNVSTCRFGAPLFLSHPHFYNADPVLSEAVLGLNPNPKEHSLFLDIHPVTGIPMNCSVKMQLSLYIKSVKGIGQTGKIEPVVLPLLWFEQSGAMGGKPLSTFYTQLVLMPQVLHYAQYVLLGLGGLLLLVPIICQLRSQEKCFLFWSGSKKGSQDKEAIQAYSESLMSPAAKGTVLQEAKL
SR-BI uptake up: activators of SR-BI mediated HDL lipid uptake | CHO ldlA[mSR-BI] cells, DiI-HDL uptake fluorescence, 3 h; 100 = double the neutral-control signal | activation, % at 12.5 µM | 320,000 compounds, 0.096% hits | AID 504775;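 active means mean replicate activation of at least 60% and every replicate at or above 60%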
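Test system: SR-BI-overexpressing, LDLR-lacking CHO cells. Measured by: DiI fluorescence, bottom read. Medium: Ham's F12 with 0.5% BSA, HEPES 25 mM, pH 7.4. Timing: 3 h uptake period with compound, 37 °C.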
CAL PDZ FP-1: blocks peptide binding to human CAL PDZ domain | Q9HD26 | purified CAL PDZ, TMR-peptide fluorescence polarization, 1 h | inhibition, % at 20 µM | 330,000 compounds, 0.02% hits | AID 504414;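 active means highest replicate inhibition of at least 40%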
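System: tagged CAL PDZ domain. Schedule: 1 h room-temperature incubation prior to read. Signal: fluorescence polarization (mP). Measure: percent inhibition from loss of millipolarization.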
ATG4B inhibitor: inhibitors of human ATG4B cysteine protease; AID 504462; 340,000 compounds, 0.51% hits; inhibition, % at 8.33 µM; Q9Y4P1; ATG4B cleavage of LC3-PLA2, NBD-HPC fluorescence, 1 h; in the data active means inhibition above about 40%
CAL PDZ FP-2: blocks peptide binding to the human CAL PDZ domain. purified CAL PDZ, TMR-peptide fluorescence polarization, 1 h. inhibition, % at 24.9 µM. 300,000 compounds, 0.92% hits. AID 602252;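 active means mean inhibition of at least 30% with at least half of replicates also reaching 30%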
Of the large screens only hits and unclear results are named; the others gave an inactive call. A selection: hits, their analogues and other compounds. The true share with any hit is near 2.3%.

Cc1ccc(NC(=O)C(NC2CCCC2)c2ccccc2)cc1Cl (stereo not given)	CAL PDZ FP-2 58
NC(=Nc1nc(-c2ccccn2)cc2ccccc12)c1ccccn1	none
Cc1ccc(-n2cccc2/C=C2/C(=N)N3C(=NC2=O)SN=C3S(C)(=O)=O)cc1	none
CC1=C(C#N)C(=O)NC(C)(C)C1	none
N#Cc1ccc(COC(=O)c2cnc3ccccc3n2)cc1	none (no result: SR-BI DiI inh, SR-BI uptake up)
Cc1ccc(S(=O)(=O)N(C)C)cc1NC(=O)CSc1ncn[nH]1	CAL PDZ FP-2 34
COC(=O)C1(NC(=O)CNC(=O)OCc2ccccc2)CCCC1	none
COc1ccc(OC)c(Nc2nc(-c3sc(C)nc3C)cs2)c1	none
Cc1ccc(NC(=O)Cc2ccccc2)cc1S(=O)(=O)N1CCOCC1	CAL PDZ FP-2 30
Cc1cc(N2CCC(C)CC2)n2nc(C)c(-c3ccccc3)c2n1	SR-BI DiI inh 74.8
CN(C)c1ccc(C=c2c3ccccc3n3c2cc(-c2ccccc2)[n+]3C)cc1	none
Cc1cc(NC2CCCC2)n2nc(C)c(-c3ccccc3)c2n1	CAL PDZ FP-2 31.9
Cc1ccnc(NC(=O)c2sc3cc(Cl)ccc3c2Cl)c1	CAL PDZ FP-2 81
COCC(C)n1c(C)cc(C(=O)Cn2nc(C(=O)O)c3ccccc3c2=O)c1C (stereo not given)	CAL PDZ FP-2 37
COc1cc(/C=N/NC(N)=S)ccc1OC(=O)c1ccc(C)cc1	SR-BI DiI inh 74 (no result: CAL PDZ FP-2)
Oc1ccc(/C=C/c2cnccn2)cc1	none
O=S(Cc1ccc(Cl)cc1)c1ccccc1 (stereo not given)	none
CCCNC(=O)C(=O)NCC1CCCN1CC (stereo not given)	CAL PDZ FP-2 33
O=C(NNC(=O)c1ccccc1O)c1ccc(Cl)c(S(=O)(=O)N2CCCCC2)c1	SR-BI DiI inh 103
Nc1c2c(nc3ccccc13)CSCC2	CAL PDZ FP-2 50
COc1ccccc1N(C)S(=O)(=O)c1ccc(Cl)c(C(=O)N2CCC2)c1	none
COc1ccc(Cl)cc1Nc1nc(-c2sc(NC(=O)c3ccco3)nc2C)cs1	SR-BI DiI inh 89
Cc1cc(N/N=C/c2ccc(N(C)C)cc2)nc(NCc2ccccc2)n1	SR-BI DiI inh 81
CCn1cc(Cl)c(C(=O)NNC(=O)CCn2ccc([N+](=O)[O-])n2)n1	none (no result: SR-BI uptake up)
COc1ccc(CNC(=O)c2cccc(C)c2[N+](=O)[O-])cc1	none
O=C(Cn1c(=O)oc2ccccc21)NCCc1ccccc1Cl	none
Cc1ccc(NC(=O)CCn2c(=O)oc3ccccc32)c(C)c1	CAL PDZ FP-2 48
O=C(COC(=O)COc1cccc(Br)c1)Nc1c(Cl)cccc1Cl	SR-BI uptake up 374
O=C(N/N=C/c1cccc([N+](=O)[O-])c1O)c1cccs1	SR-BI DiI inh 98.4
O=C(N/N=C/c1ccccc1OCc1ccccc1)c1cccs1	SR-BI DiI inh 75.6
CN1CCN(C(N)=NC(=O)c2ccccc2)CC1	none
COc1ccc(C(=O)NC(=S)NCc2ccco2)cc1Br	none
Cc1ccsc1C(=O)N/N=C/C=C/c1ccccc1[N+](=O)[O-]	CAL PDZ FP-2 79.3
CCC(C)C(=O)Nc1nc(C)c(-c2csc(Nc3cc(OC)ccc3OC)n2)s1 (stereo not given)	SR-BI DiI inh 80
O=C(CNC(=O)c1ccc2c(c1)OCCO2)N/N=C/c1ccc(Cl)cc1	CAL PDZ FP-2 70
O=C(NCc1ccccc1)c1nc(S(=O)(=O)Cc2ccccc2)ncc1Cl	CAL PDZ FP-2 active
COc1ccccc1NC(=O)CSc1nnc(-c2ccoc2C)n1C	none
O=C(NCc1cccc(C(F)(F)F)c1)c1cc(Cl)ccc1Cl	none
CCN1CCN(c2ccc(S(=O)(=O)N3CCCCC3)cc2NC(=O)CC(C)c2ccccc2)CC1 (stereo not given)	none
CCOC(=O)c1oc2ccccc2c1NC(=O)c1cccc(OC)c1OC	SR-BI DiI inh 77 (no result: CAL PDZ FP-2)
O=C(Nc1cccc(Cl)c1)c1cc(-c2ccco2)on1	none
Cc1ccccc1Nc1ccc(S(=O)(=O)N2CCOCC2)cc1[N+](=O)[O-]	none
COc1ccccc1NC(=O)CSc1nc(=O)n(Cc2ccncc2)c2c1CCCC2	none
Cc1c(N=Nc2c(-c3ccc([N+](=O)[O-])cc3)[nH]n(C(N)=S)c2=O)cccc1[N+](=O)[O-]	SR-BI DiI inh 92
Cc1ccnc(NC(=O)c2cccc(NC(=O)c3ccc(Cl)c(Cl)c3)c2)c1	SR-BI DiI inh inconclusive
CC(C)CC(=O)c1c[nH]c(C(=O)NCc2ccc(F)cc2)c1	none
Cc1ccccc1C(=O)Nc1ccnn1C1CCN(C(=O)C2CCOC2)CC1 (stereo not given)	none
CC(C)CNC(=O)c1cc2nc3c(c(C(F)(F)F)n2n1)CCc1ccccc1-3	SR-BI DiI inh 78
COc1ccc(OC)c(S(=O)(=O)N2CCCC2C(=O)NC(C)c2ccccc2)c1 (stereo not given)	none
CCc1nnc(NC(=O)c2nc(S(=O)(=O)Cc3ccc(C)cc3)ncc2Cl)s1	SR-BI uptake up 64
NS(=O)(=O)c1ccc(NC(=O)COC(=O)CCCN2C(=O)c3cccc4cccc(c34)C2=O)cc1	CAL PDZ FP-2 60
COc1cc(NC(=O)c2ccccc2)c(OC)cc1Cl	SR-BI DiI inh 86.0
Cc1cccc(NC(=S)N2CCN(c3ccc(F)cc3)CC2)c1	none
COc1ccc(S(=O)(=O)N2CCC(C(=O)N[C@@H](C)C(=O)NCc3ccccc3OC)CC2)cc1	none
COc1cccc(Nc2nc(-c3sc(NC(=O)c4ccco4)nc3C)cs2)c1	none
CCn1cc(C(=O)N[C@H](C(=O)O)C(C)C)c(=O)c2cc3c(cc21)OCO3	CAL PDZ FP-2 46.3 (no result: CAL PDZ FP-1)
Cc1cc(/C=C\c2ccc3cc(N(C)C)ccc3[n+]2C)c(C)n1-c1ccccc1	SR-BI uptake up 166
CC1(C)CC(=O)C(C=NCCN2CCNC2=O)=C(O)C1	CAL PDZ FP-2 52
CCCCC#Cc1ccc(C(=O)NNC(=O)Nc2cc(Cl)cc(Cl)c2)o1	CAL PDZ FP-2 30
Cc1cc(C)nc(/N=C(\N)Nc2ccc(OCCC(C)C)cc2)n1	none
O=[N+]([O-])c1cc(S(=O)(=O)N2CCOCC2)ccc1NS(=O)(=O)c1ccccc1	CAL PDZ FP-2 46
COc1ccccc1N(C)S(=O)(=O)c1ccc(Cl)c(C(=O)NNC(=O)c2ccccc2O)c1	SR-BI DiI inh 81

Screens (PubChem)
